# Calls of active or inactive are those of the source. The rule behind the calls is not given here.
# Target: Cholinesterase (Homo sapiens, UniProt P06276)
# Experiment: Inhibition of human serum BuChE using butyrylthiocholine iodide as substrate preincubated for 20 mins prior to substrate addition by Ellman's method
# Conditions: not given
# Outline: (§1)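 Ellman method with acetylthiocholine iodide (AChE) or butyrylthiocholine iodide (BuChE) as substrate. Enzyme and inhibitor preincubated 20 min at 37 °C before substrate addition. Blanks without enzyme corrected for non-enzymatic hydrolysis. Five inhibitor concentrations giving 20-80% inhibition. IC50 from linear regression of % inhibition vs log final concentration. Mean of two or three independent measurements, each in triplicate.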
# Cholinesterase, sequence (P06276 whole entry): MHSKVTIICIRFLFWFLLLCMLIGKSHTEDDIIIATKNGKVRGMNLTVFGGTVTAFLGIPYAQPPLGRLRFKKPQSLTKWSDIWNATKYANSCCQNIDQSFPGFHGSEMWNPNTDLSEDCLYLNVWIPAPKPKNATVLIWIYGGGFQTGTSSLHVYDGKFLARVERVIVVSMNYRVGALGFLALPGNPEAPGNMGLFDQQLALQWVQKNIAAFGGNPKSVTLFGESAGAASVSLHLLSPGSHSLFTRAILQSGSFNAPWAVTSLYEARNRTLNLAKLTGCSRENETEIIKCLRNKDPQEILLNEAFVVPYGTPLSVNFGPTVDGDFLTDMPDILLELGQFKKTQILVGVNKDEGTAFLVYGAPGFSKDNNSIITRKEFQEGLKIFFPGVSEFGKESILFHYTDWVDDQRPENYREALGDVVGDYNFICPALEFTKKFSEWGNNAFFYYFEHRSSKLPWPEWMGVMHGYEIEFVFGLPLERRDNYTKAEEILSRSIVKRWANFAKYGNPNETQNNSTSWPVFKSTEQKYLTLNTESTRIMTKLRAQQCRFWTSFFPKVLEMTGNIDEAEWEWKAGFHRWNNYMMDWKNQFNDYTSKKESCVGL
row,Structure (SMILES),IC50 [µM]
1,CN(CCCCCCCOc1cccc(-c2oc3ccccc3c2C(=O)c2ccccc2)c1)Cc1ccccc1,2.88
2,CN(CCCOc1ccc(-c2cc3ccccc3o2)cc1)Cc1ccccc1,136
3,Cc1cccc(C(=O)c2c(-c3cccc(OCCCCCCCN(C)Cc4ccccc4)c3)oc3ccccc23)c1,0.4
4,CNC(=O)Oc1cccc(CN(C)CCCCCCCOc2ccc(-c3oc4ccccc4c3C(=O)c3ccc(C)cc3)cc2)c1,0.88

# Target: T1, Acetylcholinesterase (Homo sapiens, UniProt P22303)
# T1 sequence (P22303 whole entry): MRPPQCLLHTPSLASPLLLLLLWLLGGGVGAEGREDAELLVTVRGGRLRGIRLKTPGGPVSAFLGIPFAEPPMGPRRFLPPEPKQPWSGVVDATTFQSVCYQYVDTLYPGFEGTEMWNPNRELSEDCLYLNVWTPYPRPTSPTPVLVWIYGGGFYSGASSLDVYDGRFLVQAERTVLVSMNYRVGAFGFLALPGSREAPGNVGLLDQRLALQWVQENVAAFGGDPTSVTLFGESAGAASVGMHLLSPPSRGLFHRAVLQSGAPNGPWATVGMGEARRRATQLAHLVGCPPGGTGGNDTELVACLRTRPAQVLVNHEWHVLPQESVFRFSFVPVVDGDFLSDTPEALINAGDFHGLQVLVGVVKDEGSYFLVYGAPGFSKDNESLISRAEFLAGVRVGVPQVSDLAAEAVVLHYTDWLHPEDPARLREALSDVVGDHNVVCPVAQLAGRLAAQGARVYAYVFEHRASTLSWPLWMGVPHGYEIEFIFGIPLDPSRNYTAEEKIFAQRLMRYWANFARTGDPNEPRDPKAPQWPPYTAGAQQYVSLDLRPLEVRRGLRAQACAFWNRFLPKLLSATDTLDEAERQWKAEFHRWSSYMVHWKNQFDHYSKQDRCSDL
# Experiment: Inhibition of human recombinant AChE using acetylthiocholine iodide as substrate preincubated for 20 mins prior to substrate addition by Ellman's method
# Conditions: not given
# Outline: as §1
row,Structure (SMILES),IC50
1,CN(CCCOc1ccc(-c2cc3ccccc3o2)cc1)Cc1ccccc1,Not Active

# Same assay, conditions: read-out: IC50
row,Structure (SMILES),IC50 [µM]
1,CN(CCCCCCCOc1cccc(-c2oc3ccccc3c2C(=O)c2ccccc2)c1)Cc1ccccc1,0.24
2,Cc1cccc(C(=O)c2c(-c3cccc(OCCCCCCCN(C)Cc4ccccc4)c3)oc3ccccc23)c1,102
3,CNC(=O)Oc1cccc(CN(C)CCCCCCCOc2ccc(-c3oc4ccccc4c3C(=O)c3ccc(C)cc3)cc2)c1,0.34

# Target: T1, Acetylcholinesterase
# Experiment: Pseudo-irreversible inhibition of human recombinant AChE using acetylthiocholine iodide as substrate preincubated for 20 mins prior to substrate addition by Ellman's method
# Conditions: not given
row,Structure (SMILES),inhibition
1,CNC(=O)Oc1cccc(CN(C)CCCCCCCOc2ccc(-c3oc4ccccc4c3C(=O)c3ccc(C)cc3)cc2)c1,Active

# Target: T1, Acetylcholinesterase
# Experiment: Ratio of rivastigmine IC50 to compound IC50 for human recombinant AChE
# Conditions: not given
row,Structure (SMILES),Ratio IC50
1,CNC(=O)Oc1cccc(CN(C)CCCCCCCOc2ccc(-c3oc4ccccc4c3C(=O)c3ccc(C)cc3)cc2)c1,1

# Test system: not listed separately
# Experiment: Inhibition of amyloid beta (25 to 35) fibril formation at 10 uM incubated up to 6 hrs by UV-Vis spectrophotometric analysis
# Conditions: not given
# Outline: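 Aβ25-35 at 100 μM final, in 10 mM phosphate buffer pH 7.2, sonicated 1 min on addition. Compound added in MeOH at 10 μM final, with curcumin reference alongside. Polymerization followed by UV-vis at 190-380 nm over 0-6 h. Spectra of compound alone were subtracted. At least three independent runs.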
row,Structure (SMILES),inhibition
1,CN(CCCCCCCOc1ccc(-c2oc3ccccc3c2C(=O)c2ccccc2)cc1)Cc1ccccc1,47%
2,CN(CCCCCCCOc1cccc(-c2oc3ccccc3c2C(=O)c2ccccc2)c1)Cc1ccccc1,35%
3,CN(CCCOc1ccc(-c2cc3ccccc3o2)cc1)Cc1ccccc1,Active
4,Cc1cccc(C(=O)c2c(-c3cccc(OCCCCCCCN(C)Cc4ccccc4)c3)oc3ccccc23)c1,48%

# Test system: not listed separately
# Experiment: Inhibition of amyloid beta (25 to 35) fibril formation incubated up to 6 hrs by UV-Vis spectrophotometric analysis
# Conditions: not given
# Outline: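 Aβ25-35, sonicated 1 min, was mixed in 10 mM phosphate buffer (pH 7.2) with compound added in MeOH, on ice. Polymerization was followed by UV-visible spectroscopy at 190–380 nm over 0–6 h. Compound-alone spectra were subtracted, and peptide-alone and curcumin controls were run in parallel. IC50 (0.1–50 range) came from a sigmoidal least-squares fit. At least three independent runs.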
row,Structure (SMILES),IC50 [µM]
1,COc1cc(/C=C/C(=O)CC(=O)/C=C/c2ccc(O)c(OC)c2)ccc1O [CURCUMIN],10
2,CN(CCCCCCCOc1ccc(-c2oc3ccccc3c2C(=O)c2ccccc2)cc1)Cc1ccccc1,12.5

# Test system: SH-SY5Y
# Experiment: Neuroprotective activity in human SH-SY5Y cells assessed as inhibition of amyloid beta (25 to 35)-induced cytotoxicity at 30 uM after 3 hrs by MTT assay
# Format: functional
# Conditions: not given
# Outline: (§2)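 SH-SY5Y cells in DMEM with 10% FBS were seeded at 3 × 10⁴/well for 24 h. They were exposed for 3 h at 37 °C to HFIP-pretreated unaggregated Aβ25-35 with or without compound (1–30 range). Viability was read by MTT (5 mg/mL, 2 h; isopropanol; 570/690 nm) as % of untreated control. Percentage protection is given at the highest concentration. Mean ± SD of at least two experiments.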
row,Structure (SMILES),inhibition at 30 µM [%]
1,CN(CCCCCCCOc1ccc(-c2oc3ccccc3c2C(=O)c2ccccc2)cc1)Cc1ccccc1,58.2
2,CN(CCCCCCCOc1cccc(-c2oc3ccccc3c2C(=O)c2ccccc2)c1)Cc1ccccc1,48.4
3,Cc1cccc(C(=O)c2c(-c3cccc(OCCCCCCCN(C)Cc4ccccc4)c3)oc3ccccc23)c1,46.2

# Test system: SH-SY5Y
# Experiment: Neuroprotective activity in human SH-SY5Y cells assessed as inhibition of amyloid beta (25 to 35)-induced cytotoxicity after 3 hrs by MTT assay
# Format: functional, cell-based
# Conditions: not given
# Outline: as §2
row,Structure (SMILES),inhibition
1,CN(CCCCCCCOc1cccc(-c2oc3ccccc3c2C(=O)c2ccccc2)c1)Cc1ccccc1,Dose-dependent effect
2,Cc1cccc(C(=O)c2c(-c3cccc(OCCCCCCCN(C)Cc4ccccc4)c3)oc3ccccc23)c1,Dose-dependent effect

# Target: Amyloid-beta precursor protein (Homo sapiens) (UniProt P05067)
# Sequence (P05067 whole entry): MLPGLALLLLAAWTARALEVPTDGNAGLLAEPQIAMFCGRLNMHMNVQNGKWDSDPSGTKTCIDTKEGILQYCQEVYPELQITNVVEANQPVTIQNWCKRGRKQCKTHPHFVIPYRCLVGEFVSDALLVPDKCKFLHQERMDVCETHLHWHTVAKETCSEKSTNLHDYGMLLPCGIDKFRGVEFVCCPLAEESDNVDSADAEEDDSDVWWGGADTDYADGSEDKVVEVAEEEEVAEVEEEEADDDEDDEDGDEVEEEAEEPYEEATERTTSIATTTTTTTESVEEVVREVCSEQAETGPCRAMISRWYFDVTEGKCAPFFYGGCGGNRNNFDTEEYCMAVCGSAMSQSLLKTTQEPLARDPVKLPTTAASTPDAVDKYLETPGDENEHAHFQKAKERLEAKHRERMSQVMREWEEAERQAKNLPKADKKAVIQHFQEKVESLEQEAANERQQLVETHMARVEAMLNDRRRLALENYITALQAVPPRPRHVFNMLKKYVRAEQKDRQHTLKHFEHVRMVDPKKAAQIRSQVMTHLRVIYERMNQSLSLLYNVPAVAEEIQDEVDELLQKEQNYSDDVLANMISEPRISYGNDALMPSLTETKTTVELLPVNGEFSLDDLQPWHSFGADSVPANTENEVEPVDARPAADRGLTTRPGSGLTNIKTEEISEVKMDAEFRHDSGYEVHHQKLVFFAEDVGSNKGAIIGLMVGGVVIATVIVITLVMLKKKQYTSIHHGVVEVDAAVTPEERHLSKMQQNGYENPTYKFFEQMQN
# Experiment: Inhibition of amyloid beta (25 to 35) binding to plasma membrane surface of human Sh-SY5Y cells at 30 uM after 30 mins by congo red-based spectrophotometry
# Format: cell-based
# Conditions: not given
# Outline: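 SH-SY5Y cells were seeded at 5 × 10³/well for 24 h, then given fresh medium with Aβ25-35 and compound for 10, 20 and 30 min. After two PBS washes, bound peptide was stained with Congo red in PBS for 20 min. Absorbance was read at 540 nm and expressed as % of untreated cells.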
row,Structure (SMILES),inhibition
1,CN(CCCCCCCOc1ccc(-c2oc3ccccc3c2C(=O)c2ccccc2)cc1)Cc1ccccc1,Active
2,CN(CCCCCCCOc1cccc(-c2oc3ccccc3c2C(=O)c2ccccc2)c1)Cc1ccccc1,Active
3,Cc1cccc(C(=O)c2c(-c3cccc(OCCCCCCCN(C)Cc4ccccc4)c3)oc3ccccc23)c1,Active

# Test system: SH-SY5Y
# Experiment: Neuroprotective effect in human SH-SY5Y cells assessed as inhibition of amyloid beta (25 to 35)-induced ROS production at 30 uM after 3 hrs by DHE-based fluorimetric analysis
# Format: functional, cell-based
# Conditions: not given
# Outline: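 SH-SY5Y cells were seeded at 1 × 10⁴/well on culture slides for 24 h and treated with Aβ25-35 with or without compound for 3 h. ROS was measured with DHE loaded for 15 min in the dark, then 1 h in serum-free DMEM at 37 °C. Fluorescence microscopy covered four random fields of 50–100 cells each, scored as densitometry per cell versus untreated cells. Mean ± SD of three experiments.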
row,Structure (SMILES),inhibition
1,CN(CCCCCCCOc1ccc(-c2oc3ccccc3c2C(=O)c2ccccc2)cc1)Cc1ccccc1,Active
2,CN(CCCCCCCOc1cccc(-c2oc3ccccc3c2C(=O)c2ccccc2)c1)Cc1ccccc1,Active
3,Cc1cccc(C(=O)c2c(-c3cccc(OCCCCCCCN(C)Cc4ccccc4)c3)oc3ccccc23)c1,Active

# Target: T2, Cannabinoid receptor 1 (Homo sapiens, UniProt P21554)
# T2 sequence (P21554 whole entry): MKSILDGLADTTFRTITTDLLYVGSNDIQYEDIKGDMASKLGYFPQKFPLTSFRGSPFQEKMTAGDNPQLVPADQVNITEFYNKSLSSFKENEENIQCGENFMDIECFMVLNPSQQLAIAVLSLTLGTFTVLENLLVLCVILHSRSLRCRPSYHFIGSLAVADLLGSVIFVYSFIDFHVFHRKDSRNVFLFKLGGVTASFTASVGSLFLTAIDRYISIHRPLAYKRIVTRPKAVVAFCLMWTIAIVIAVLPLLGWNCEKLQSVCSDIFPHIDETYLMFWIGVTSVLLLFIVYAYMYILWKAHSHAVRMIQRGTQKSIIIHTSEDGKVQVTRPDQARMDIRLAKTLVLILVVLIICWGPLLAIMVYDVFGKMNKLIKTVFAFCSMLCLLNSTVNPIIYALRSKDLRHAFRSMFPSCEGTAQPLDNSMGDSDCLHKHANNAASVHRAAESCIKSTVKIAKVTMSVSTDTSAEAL
# Experiment: Displacement of [3H]CP-55940 from human recombinant CB1 receptor expressed in HEK293 cells after 90 mins
# Format: cell-based
# Conditions: not given
# Outline: (§3)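 Membranes from HEK-293 cells stably expressing human recombinant CB1 (Bmax 2.5 pmol/mg) or CB2 (Bmax 4.7 pmol/mg). Incubated with [3H]-CP-55,940 (CB1 0.14 nM, Kd 0.18 nM; CB2 0.084 nM, Kd 0.31 nM) and increasing compound concentrations for 90 min at 30 °C. Non-specific binding defined with 10 […] 55212-2. IC50 by non-linear regression, converted to Ki by Cheng-Prusoff. Means of at least n = 3.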
Structure (SMILES),EC50 [µM],Ki [µM],Activity
CN(CCCCCCCOc1ccc(-c2cc3ccccc3o2)cc1)Cc1ccccc1,6.95,2.8,–
CN(CCCCCCCOc1ccc(-c2oc3ccccc3c2C(=O)c2ccccc2)cc1)Cc1ccccc1,0.79,0.32,–
CN(CCCCCCCOc1cccc(-c2oc3ccccc3c2C(=O)c2ccccc2)c1)Cc1ccccc1,–,–,inactive
Cc1cccc(C(=O)c2c(-c3cccc(OCCCCCCCN(C)Cc4ccccc4)c3)oc3ccccc23)c1,–,–,inactive

# Target: T2, Cannabinoid receptor 1
# Experiment: Displacement of [3H]CP-55940 from human recombinant CB1 receptor expressed in HEK293 cells at 10 uM after 90 mins
# Format: cell-based
# Conditions: not given
# Outline: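 Membranes from HEK-293 cells stably expressing human recombinant CB1 or CB2 were incubated with [³H]-CP-55,940 (0.14 nM for CB1; 0.084 nM for CB2) plus test compound for 90 min at 30 °C. Non-specific binding was defined with WIN 55212-2. Percent displacement of bound radioligand at the maximum tested concentration is reported. At least n = 3 experiments.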
row,Structure (SMILES),Activity [%]
1,CN(CCCCCCCOc1ccc(-c2cc3ccccc3o2)cc1)Cc1ccccc1,57.8
2,CN(CCCCCCCOc1ccc(-c2oc3ccccc3c2C(=O)c2ccccc2)cc1)Cc1ccccc1,8.72

# Target: T3, Cannabinoid receptor 2 (Homo sapiens, UniProt P34972)
# T3 sequence (P34972 whole entry): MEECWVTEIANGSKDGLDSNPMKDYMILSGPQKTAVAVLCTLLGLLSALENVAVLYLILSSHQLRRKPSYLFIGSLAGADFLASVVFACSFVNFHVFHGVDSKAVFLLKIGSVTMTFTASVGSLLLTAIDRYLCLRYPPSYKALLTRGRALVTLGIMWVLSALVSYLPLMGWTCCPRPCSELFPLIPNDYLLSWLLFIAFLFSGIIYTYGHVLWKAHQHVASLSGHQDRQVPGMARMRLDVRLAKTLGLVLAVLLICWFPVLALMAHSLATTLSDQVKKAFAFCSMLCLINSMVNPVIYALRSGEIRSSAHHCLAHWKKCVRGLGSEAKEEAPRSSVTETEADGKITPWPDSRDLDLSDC
# Experiment: Displacement of [3H]CP-55940 from human recombinant CB2 receptor expressed in HEK293 cells after 90 mins
# Format: cell-based
# Conditions: not given
# Outline: as §3
Structure (SMILES),EC50 [µM],Ki [µM],Activity
CN(CCCCCCCOc1ccc(-c2cc3ccccc3o2)cc1)Cc1ccccc1,> 10,> 10,–
CN(CCCCCCCOc1ccc(-c2oc3ccccc3c2C(=O)c2ccccc2)cc1)Cc1ccccc1,> 10,> 10,–
CN(CCCCCCCOc1cccc(-c2oc3ccccc3c2C(=O)c2ccccc2)c1)Cc1ccccc1,–,–,inactive
Cc1cccc(C(=O)c2c(-c3cccc(OCCCCCCCN(C)Cc4ccccc4)c3)oc3ccccc23)c1,–,–,inactive

# Target: T3, Cannabinoid receptor 2
# Experiment: Displacement of [3H]CP-55940 from human recombinant CB2 receptor expressed in HEK293 cells at 10 uM after 90 mins
# Format: cell-based
# Conditions: not given
row,Structure (SMILES),Activity [%]
1,CN(CCCCCCCOc1ccc(-c2cc3ccccc3o2)cc1)Cc1ccccc1,21.8
2,CN(CCCCCCCOc1ccc(-c2oc3ccccc3c2C(=O)c2ccccc2)cc1)Cc1ccccc1,47.3

# Reference: ChEMBL document CHEMBL2157903, “2-Arylbenzofuran-based molecules as multipotent Alzheimer's disease modifying agents” (Eur J Med Chem, 2012)
